11 molecules from ChEMBL document CHEMBL3865830, “Multifunctional diamine AGE/ALE inhibitors with potential therapeutical properties against Alzheimer's disease” (Eur J Med Chem, 2016) can be followed below.

Data set [1] can be described thus: Metal chelating activity of compound assessed as compound-Cu2+ complex formation at 200 uM after 10 mins in presence of CuSO4.5H2O by complexometric indicator murexide based UV-Vis spectrophotometric analysis. Type of data set: physicochemical. The method, boiled down: (§1)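 Compound (0.02-2 mM) incubated with CuSO4 (120 µM) for 10 min at rt, in 10 mM hexamine/HCl with 10 mM KCl (pH 5.0), or in buffer/MeOH 75:25 for poorly soluble compounds. Murexide added, 1 min more. The A485/A520 ratio gives free Cu2+ from a CuSO4 calibration curve (0-125 µM). % chelation is taken by difference from the no-compound control; triplicates.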

A short description of data set [2]: Metal chelating activity of compound assessed as compound-Cu2+ complex formation at 0.02 mM after 10 mins in presence of CuSO4.5H2O by complexometric indicator murexide based UV-Vis spectrophotometric analysis. Type of data set: physicochemical. The conditions noted are these: 20 µM. The method, boiled down: as §1
Data set [3] can be described thus: Metal chelating activity of compound assessed as compound-Cu2+ complex formation at 0.05 mM after 10 mins in presence of CuSO4.5H2O by complexometric indicator murexide based UV-Vis spectrophotometric analysis. In kind it is physicochemical. The settings on record: 50 µM. The method, boiled down:
as §1

Data set [4] is described as follows: Metal chelating activity of compound assessed as compound-Cu2+ complex formation at 0.08 mM after 10 mins in presence of CuSO4.5H2O by complexometric indicator murexide based UV-Vis spectrophotometric analysis. The settings on record: 80 µM. In kind it is physicochemical. The method, boiled down:
as §1

Data set [5] is described as follows: Metal chelating activity of compound assessed as compound-Cu2+ complex formation at 0.1 mM after 10 mins in presence of CuSO4.5H2O by complexometric indicator murexide based UV-Vis spectrophotometric analysis. The settings on record: 100 µM. Type of data set: physicochemical. The method, boiled down:
as §1

Data set [6] can be described thus: Metal chelating activity of compound assessed as compound-Cu2+ complex formation at 0.5 mM after 10 mins in presence of CuSO4.5H2O by complexometric indicator murexide based UV-Vis spectrophotometric analysis. Type of data set: physicochemical. The settings on record: 500 µM. The method, boiled down:
as §1

A short description of data set [7]: Metal chelating activity of compound assessed as compound-Cu2+ complex formation at 1 mM after 10 mins in presence of CuSO4.5H2O by complexometric indicator murexide based UV-Vis spectrophotometric analysis. Type of data set: physicochemical. The settings on record: 1000 µM. The method, boiled down: as §1
The nature of data set [8]: Metal chelating activity of compound assessed as compound-Cu2+ complex formation at 2 mM after 10 mins in presence of CuSO4.5H2O by complexometric indicator murexide based UV-Vis spectrophotometric analysis. In kind it is physicochemical. The conditions noted are these: 2000 µM. The method, boiled down:
as §1

A short description of data set [9]: Antioxidant activity assessed as inhibition of AAPH-induced peroxyl radical generation measured as trolox equivalent at 10 uM preincubated for 30 mins followed by AAPH addition measured evey 60 secs for 60 cycles by ORAC-FL assay. Type of data set: functional. The settings on record: in the assay text read “90 secs” for “60 secs”. The method, boiled down:
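Fluorescein (12 nM) preincubated with compound (1-20 µM) or Trolox standard (1-50 µM) in D-PBS, at least 30 min at 37 °C. Reaction started with AAPH (30 mM). Fluorescence (ex 485/em 520 nm) read every 90 s for 60 cycles. Net AUC is converted to Trolox equivalents via the Trolox calibration line. Values are reported at 10 µM, from at least three independent experiments in triplicate.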

The species named for a further data set is Rattus norvegicus. Nature of the data set: Cytotoxicity against rat […] PC12 cells assessed as reduction in cell viability at 10 to 100 uM after 24 hrs by WST8-based CCK8 assay. Type of data set: toxicity. The settings on record: pc-12, 24 h. The method, boiled down:
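PC12 Adh cells (rat pheochromocytoma-derived) grown in F-12K with 2.5% FBS, 15% horse serum and pen/strep at 37 °C, 5% CO2. Seeded at 5×10^3 cells/well; treated at 80% confluency with 10 or 100 µM for 24 h. 10% DMSO served as positive cytotoxicity control. CCK-8 added for 1 h at 37 °C, absorbance read at 450 nm. Viability given as % of untreated cells; at least three experiments in triplicate.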

The nature of data set [10]: Reactive carbonyl species trapping activity of compound assessed as MGO adduct formation at 10 mM preincubated for 24 hrs with MGO measured after 24 hrs by LCMS analysis. Type of data set: physicochemical. The settings on record: 10000 µM.
A short description of data set [11]: Reactive carbonyl species trapping activity of compound assessed as MGO adduct formation at 10 mM preincubated for 24 hrs with MGO measured after 15 mins by LCMS analysis. Type of data set: physicochemical. The conditions noted are these: 0.25 h, 10000 µM.
A short description of data set [12]: Reactive carbonyl species trapping activity of compound assessed as MDA adduct formation at 10 mM preincubated for 24 hrs with MDA measured after 1 hr by LCMS analysis. Type of data set: physicochemical. The conditions noted are these: 10000 µM.
A short description of data set [13]: Reactive carbonyl species trapping activity of compound assessed as MGO adduct formation at 10 mM preincubated for 24 hrs with MGO measured after 0.25 hrs by LCMS analysis. In kind it is physicochemical. The conditions noted are these: 10000 µM.
The nature of data set [14]: Reactive carbonyl species trapping activity of compound assessed as MGO adduct formation at 10 mM preincubated for 24 hrs with MGO measured after 0.5 hrs by LCMS analysis. In kind it is physicochemical. The conditions noted are these: 10000 µM.
Data set [15] in a line: Reactive carbonyl species trapping activity of compound assessed as MGO adduct formation at 10 mM preincubated for 24 hrs with MGO measured after 5 hrs by LCMS analysis. In kind it is physicochemical. The settings on record: 10000 µM.
Data set [16] can be described thus: Reactive carbonyl species trapping activity of compound assessed as MDA adduct formation at 10 mM preincubated for 24 hrs with MDA measured after 0.25 hrs by LCMS analysis. Type of data set: physicochemical. The conditions noted are these: 10000 µM.
Data set [17] in a line: Reactive carbonyl species trapping activity of compound assessed as MDA adduct formation at 10 mM preincubated for 24 hrs with MDA measured after 5 hrs by LCMS analysis. The conditions noted are these: 10000 µM. Type of data set: physicochemical.
Data set [18] in a line: Reactive carbonyl species trapping activity of compound assessed as MDA adduct formation at 10 mM preincubated for 24 hrs with MDA measured after 24 hrs by LCMS analysis. Type of data set: physicochemical. The settings on record: 10000 µM.
Data set [19] is described as follows: Reactive carbonyl species trapping activity of compound assessed as MGO adduct formation at 10 mM preincubated for 24 hrs with MGO measured after 1 hr by LCMS analysis. In kind it is physicochemical. The conditions noted are these: 10000 µM.
The nature of data set [20]: Reactive carbonyl species trapping activity of compound assessed as MDA adduct formation at 10 mM preincubated for 24 hrs with MDA measured after 0.5 hrs by LCMS analysis. Type of data set: physicochemical. The conditions noted are these: 10000 µM.

As to `NCCN` [ETHYLENEDIAMINE], the Activity in [1] is listed as 100%; in [2], 18.81%; in data set [3], 44.49%; in data set [4], 64.61%; in data set [5] it was 69.82%; in data set [6] it was 100%. Besides, the Activity in data set [7] and in [8] was 100% in each case.
For the molecule `COc1cc(/C=C/C(=O)N2CCN(C(=O)CCC(N)CN)CC2)ccc1O.Cl.Cl` (centres undefined), the Activity (umolequiv/umol) in data set [9] turned out to be 2.05. The Activity in [1] was 45.61%; in the data set listed under Rattus norvegicus, “Non-Toxic”; in data set [2] it was 3.3%; in [3], 14.92%; in data set [4] it was 22.44%; in [5] it was 28.75%. The figures for the Activity in data set [6], in [7] and in data set [8] were 61.66%, 71.51% and 81.81%, respectively.
On to `Cl.Cl.NCC(N)CCCCNC(=O)CCn1cccc(OCc2ccccc2)c1=O` (centres undefined), for which the Activity in [1] came to 33.91%; in data set [2], 6.59%; in data set [3] it was 12.05%; in data set [4], 19.27%; in data set [5], 21.41%; in [6], 51.43%. The Activity in data set [7] is reported as 61.48%; in [8], 67.84%.
Take `NCCC(=O)N[C@@H](Cc1c[nH]cn1)C(=O)O`: the Activity (umolequiv/umol) in [9] stood at 0.08.
Turning to `Cl.Cl.NCC(N)CCCCNC(=O)CCn1cccc(O)c1=O` (centres undefined), the Activity in [10] is listed as 100%; in data set [11], 98%; in data set [12], 69%; in data set [1], 62.77%; in the data set filed under Rattus norvegicus, “Non-Toxic”; in [13] it was 98%. Further, the Activity in [14] worked out at 96%; in data set [15] it was 99%; in data set [16], 65%; in data set [17], 73%; in data set [18] it was 95%; in [2] it was 12.05%. The Activity turned out to be 24.51% in data set [3]; 34.87% in [4]; 41.17% in [5]; 81.17% in [6]; 85.56% in data set [7]; 87.04% in data set [8]. Also, the Activity (umolequiv/umol) in [9] worked out at 1.21.
Regarding `Cl.Cl.NCC(N)CCCCNC(=O)c1cc(O)c(O)c(O)c1` (centres undefined), the Activity in data set [10] is listed as 95%; in [11] it was 90%; in [12], 84%; in [1], 87.39%; in the data set listed under Rattus norvegicus, “Non-Toxic”; in [13], 90%. The Activity in data set [19] stood at 93%; in [15] it was 89%; in data set [20], 80%; in data set [17], 87%; in [18], 81%; in data set [2] it was 14.24%. Further, the Activity is listed as 31.34% in data set [3]; 50.28% in [4]; 61.98% in [5]; 93.72% in data set [6]; 93.82% in [7]; 88.48% in data set [8]. In data set [9], the Activity (umolequiv/umol) was determined as 2.59.
With `Cc1c(C)c2c(c(C)c1O)CCC(C)(C(=O)O)O2` (centres undefined), in [9], the Activity (umolequiv/umol) turned out to be 1.
In the case of `NCCC(=O)N[C@@H](Cc1cnc[nH]1)C(=O)O` [CARNOSINE], the Activity came out at 59% in data set [10]; 46% in [11]; 40% in data set [12]; 1.53% in data set [1]; 46% in data set [13]; 51% in data set [14]. Besides, the Activity in [15] is reported as 58%; in data set [16], 23%; in [20], 32%; in data set [17] it was 38%; in [18], 66%; in [2], 0.73%. Further, the Activity in [3] amounted to 0%; in [4], 0.38%; in data set [5] it was 0.72%; in [6], 5.39%; in data set [7], 16.92%; in data set [8] it was 41.7%.
Turning to `Cl.Cl.NCC(N)CC(=O)N1CCN(C(=O)CCn2cccc(O)c2=O)CC1` (centres undefined), the Activity in data set [10] is 99%; in [11], 99%; in data set [12] it was 87%; in [1], 50.25%; in the data set filed under Rattus norvegicus it was “Toxic”; in data set [13] it was 99%. Besides, the Activity in [14] is 97%; in [19], 99%; in data set [15] it was 99%; in data set [16], 75%; in [17], 92%; in data set [18], 91%. For the same molecule, the Activity was determined as 10.33% in [2]; 18.5% in data set [3]; 27.53% in data set [4]; 30.74% in data set [5]; 68.5% in data set [6]; 75.14% in [7]. Also, the Activity in data set [8] came out at 78.98%. Moreover, the Activity (umolequiv/umol) in data set [9] was found to be 0.58.
Turning to `CCCCN1CCN(C(=O)C(N)CN)CC1.Cl.Cl` (centres undefined), the Activity in data set [10] was 100%; in [11], 59%; in [1] it was 27.68%; in data set [13], 59%; in data set [19], 70%; in data set [15] it was 93%. For the same molecule, the Activity was determined as 62% in data set [16]; 65% in data set [20]; 77% in [17]; 62% in data set [18]; 3.22% in data set [2]; 10.28% in data set [3]. Further, the Activity in [4] is listed as 14.87%; in data set [5] it was 16.55%; in data set [6], 43.56%; in data set [7], 53.27%; in data set [8], 62.53%.
As to `CC(C)(C)OC(=O)NCC(CCCCNC(=O)CCn1cccc(O)c1=O)NC(=O)OC(C)(C)C.Cl.Cl` (centres undefined), the Activity is recorded as 54.61% in data set [1]; 11.08% in data set [2]; 19.87% in data set [3]; 30.19% in [4]; 34.48% in [5]; 76.54% in [6]. Further, the Activity in [7] came to 89.96%; in [8], 94.72%.
